Active and inactive are the calls of the source. No cut-off for these calls is given here.
Legend:
[1] = biological target: T1, Macrophage colony-stimulating factor 1 receptor (Homo sapiens, UniProt P07333); assay: Inhibition of human CSF1R at 10 uM using poly[Glu:Tyr] (4:1) as substrate after 120 mins in presence of 10 uM [gamma-33P]-ATP by filtration method relative to control
Method in brief: (§1)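 Radiometric HotSpot assay measuring substrate phosphorylation directly, with 10 μM ATP. Single-dose screen at 10 μM in duplicate, reported as mean % inhibition from two independent experiments.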

[2] = biological target: T1, Macrophage colony-stimulating factor 1 receptor; assay: Inhibition of human CSF1R using poly[Glu:Tyr] (4:1) as substrate after 120 mins in presence of 10 uM [gamma-33P]-ATP by filtration method
Method in brief: (§2)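 Radiometric HotSpot assay with direct measurement of phosphorylated substrate at 10 μM ATP. IC50 was taken from a duplicate 10-dose series, 3-fold dilutions starting at 20 μM, reported as mean.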

[3] = biological target: T2, Death-associated protein kinase 1 (Homo sapiens, UniProt P53355); assay: Inhibition of human DAPK1 (1 to 363 residues) at 10 uM using KKLNRTLSFAEPG as substrate after 120 mins in presence of 10 uM [gamma-33P]-ATP by filtration method relative to control; method in brief: as §1
Target sequence in this assay (P53355 whole entry, looked up, the tested form may be a part): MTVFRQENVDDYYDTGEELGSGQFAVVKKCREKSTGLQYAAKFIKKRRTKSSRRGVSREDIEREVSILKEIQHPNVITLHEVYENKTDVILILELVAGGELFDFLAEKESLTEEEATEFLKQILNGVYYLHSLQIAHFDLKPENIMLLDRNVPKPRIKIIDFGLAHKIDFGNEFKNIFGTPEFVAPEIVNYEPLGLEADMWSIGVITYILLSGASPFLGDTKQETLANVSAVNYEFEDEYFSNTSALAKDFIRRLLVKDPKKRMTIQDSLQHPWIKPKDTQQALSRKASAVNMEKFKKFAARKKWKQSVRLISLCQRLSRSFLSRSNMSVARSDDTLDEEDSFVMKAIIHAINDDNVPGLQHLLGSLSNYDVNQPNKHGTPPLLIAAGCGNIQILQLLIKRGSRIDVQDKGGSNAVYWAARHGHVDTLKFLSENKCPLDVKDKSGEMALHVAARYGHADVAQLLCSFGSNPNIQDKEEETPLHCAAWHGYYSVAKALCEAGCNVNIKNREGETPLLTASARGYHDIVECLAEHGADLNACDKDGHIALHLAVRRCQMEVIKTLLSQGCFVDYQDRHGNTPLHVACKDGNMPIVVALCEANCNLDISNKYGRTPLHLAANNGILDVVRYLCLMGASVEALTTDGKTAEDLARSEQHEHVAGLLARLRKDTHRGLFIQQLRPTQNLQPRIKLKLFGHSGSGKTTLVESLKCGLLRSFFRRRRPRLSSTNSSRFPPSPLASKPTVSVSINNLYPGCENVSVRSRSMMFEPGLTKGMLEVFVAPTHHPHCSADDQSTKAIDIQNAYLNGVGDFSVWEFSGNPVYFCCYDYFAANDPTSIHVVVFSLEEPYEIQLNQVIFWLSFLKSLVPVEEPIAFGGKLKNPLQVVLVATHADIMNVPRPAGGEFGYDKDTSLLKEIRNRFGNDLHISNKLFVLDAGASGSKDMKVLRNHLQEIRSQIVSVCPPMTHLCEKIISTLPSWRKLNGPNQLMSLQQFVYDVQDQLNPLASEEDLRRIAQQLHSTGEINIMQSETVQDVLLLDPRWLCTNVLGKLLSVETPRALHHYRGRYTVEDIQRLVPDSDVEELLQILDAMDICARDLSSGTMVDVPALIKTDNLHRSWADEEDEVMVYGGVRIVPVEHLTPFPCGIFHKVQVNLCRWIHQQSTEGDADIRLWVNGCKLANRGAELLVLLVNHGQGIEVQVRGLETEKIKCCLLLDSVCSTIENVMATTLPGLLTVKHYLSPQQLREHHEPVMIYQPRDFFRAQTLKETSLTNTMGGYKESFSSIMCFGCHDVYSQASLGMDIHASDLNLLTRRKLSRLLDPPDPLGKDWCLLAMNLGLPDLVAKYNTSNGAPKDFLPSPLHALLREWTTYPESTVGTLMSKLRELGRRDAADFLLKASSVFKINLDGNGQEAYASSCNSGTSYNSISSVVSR

[4] = biological target: T2, Death-associated protein kinase 1; assay: Inhibition of human DAPK1 (1 to 363 residues) using KKLNRTLSFAEPG as substrate after 120 mins in presence of 10 uM [gamma-33P]-ATP by filtration method; method in brief: as §2
Target sequence in this assay (P53355 whole entry, the tested form may be a part): as the sequence (P53355 whole entry, looked up, the tested form may be a part) above

[5] = biological target: T2, Death-associated protein kinase 1; assay: Inhibition of DAPK1 in HEK293 tau-BiFC cells assessed as reduction in forskolin-induced tau aggregation at 50 uM after 48 hrs by Hoechst staining based HCS analysis; format: cell-based
Method in brief: (§3)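 HEK293 cells expressing tau-BiFC were exposed to compounds at 50, 10 and 1 μM with forskolin (30 μM) as the tau aggregation activator for 48 h. BiFC fluorescence intensity was quantified as the read-out. Data are mean ± SD.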
Target sequence in this assay (P53355 whole entry, looked up, the tested form may be a part): as above

[6] = biological target: T2, Death-associated protein kinase 1; assay: Inhibition of human DAPK1 (1 to 363 residues) at 20 uM using KKLNRTLSFAEPG as substrate after 120 mins in presence of 10 uM [gamma-33P]-ATP by filtration method relative to control
Method in brief: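 Radiometric HotSpot kinase assay with 10 μM ATP. Compound tested at a single 20 μM concentration, reported as mean % inhibition from two independent experiments.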
Target sequence in this assay (P53355 whole entry, looked up, the tested form may be a part): as above

[7] = biological target: T2, Death-associated protein kinase 1; assay: Inhibition of DAPK1 in HEK293 tau-BiFC cells assessed as reduction in forskolin-induced tau aggregation at 10 uM after 48 hrs by Hoechst staining based HCS analysis; format: cell-based; method in brief: as §3
Target sequence in this assay (P53355 whole entry, looked up, the tested form may be a part): as above

[8] = biological target: T2, Death-associated protein kinase 1; assay: Inhibition of human DAPK1 (1 to 363 residues) using KKLNRTLSFAEPG as substrate after 120 mins in presence of 1 uM [gamma-33P]-ATP by filtration method
Method in brief: (§4)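 Dose-response curves were run at 1, 10 and 100 μM ATP, giving an IC50 at each ATP level; Ki was calculated.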
Target sequence in this assay (P53355 whole entry, the tested form may be a part): as the sequence (P53355 whole entry, looked up, the tested form may be a part) above

[9] = biological target: T2, Death-associated protein kinase 1; assay: Inhibition of human DAPK1 (1 to 363 residues) using KKLNRTLSFAEPG as substrate after 120 mins in presence of 100 uM [gamma-33P]-ATP by filtration method; method in brief: as §4
Target sequence in this assay (P53355 whole entry, the tested form may be a part): as the sequence (P53355 whole entry, looked up, the tested form may be a part) above

[10] = biological target: T2, Death-associated protein kinase 1; assay: Inhibition of human DAPK1 (1 to 363 residues) using KKLNRTLSFAEPG as substrate after 120 mins [gamma-33P]-ATP by filtration method; method in brief: as §2
Target sequence in this assay (P53355 whole entry, the tested form may be a part): as the sequence (P53355 whole entry, looked up, the tested form may be a part) above

[11] = biological target: T1, Macrophage colony-stimulating factor 1 receptor; assay: Inhibition of human CSF1R using poly[Glu:Tyr] (4:1) as substrate after 120 mins in presence of 1 uM [gamma-33P]-ATP by filtration method
Method in brief: (§5)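 CSF1R radiometric kinase assay with dose-response curves at 1, 10 and 100 μM ATP. IC50 was calculated at each ATP concentration, and Ki was derived.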

[12] = biological target: T1, Macrophage colony-stimulating factor 1 receptor; assay: Inhibition of human CSF1R using poly[Glu:Tyr] (4:1) as substrate after 120 mins in presence of 100 uM [gamma-33P]-ATP by filtration method; method in brief: as §5
[13] = biological target: T1, Macrophage colony-stimulating factor 1 receptor; assay: Inhibition of human CSF1R using poly[Glu:Tyr] (4:1) as substrate after 120 mins in presence of [gamma-33P]-ATP by filtration method
[14] = biological target: T2, Death-associated protein kinase 1; assay: Inhibition of DAPK1 in HEK293 tau-BiFC cells assessed as reduction in forskolin-induced tau aggregation at 16 uM after 48 hrs by Hoechst staining based HCS analysis relative to control; format: cell-based
Method in brief: (§6)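 HEK293 tau-BiFC cells were given forskolin (30 μM) and compound in a 5-dose series (1, 2, 4, 8, 16 μM) for 48 h. BiFC fluorescence was quantified and a cellular IC50 was derived from the series.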
Target sequence in this assay (P53355 whole entry, looked up, the tested form may be a part): as above

[15] = biological target: T2, Death-associated protein kinase 1; assay: Inhibition of DAPK1 in HEK293 tau-BiFC cells assessed as reduction in forskolin-induced tau aggregation after 48 hrs by Hoechst staining based HCS analysis; format: cell-based; method in brief: as §6
Target sequence in this assay (P53355 whole entry, the tested form may be a part): as the sequence (P53355 whole entry, looked up, the tested form may be a part) above

BV-2 = assay: Anti-neuroinflammatory activity in mouse BV2 cells assessed as inhibition of LPS-stimulated NO production at 10 uM preincubated for 1 hr followed by LPS stimulation for 23 hrs by Griess reagent based assay relative to control; format: functional
Method in brief: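 Mouse BV-2 microglia were stimulated with LPS, with or without compound at 10 μM, and NO production was measured. Values are means ± SD of five independent experiments.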

[16] = Cytotoxicity against LPS-stimulated mouse BV2 cells assessed as cell viability at 10 uM after 24 hrs by MTT assay relative to control; format: cell-based, BV-2; conditions: read-out: Activity
Method in brief: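 BV-2 cell viability was measured in the presence of compound together with LPS and expressed relative to control. Values are means ± SD of five independent experiments.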

[17] = biological target: Platelet-derived growth factor receptor alpha (Homo sapiens) (UniProt P16234); assay: Inhibition of human PDGFRalpha at 10 uM using poly[Glu:Tyr] (4:1) as substrate after 120 mins [gamma-33P]-ATP by filtration method
Method in brief: (§7)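 Radiometric kinase selectivity panel of 47 kinases, with compound at 10 μM. Data are means ± SD of two independent experiments.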

[18] = biological target: Platelet-derived growth factor receptor beta (Homo sapiens) (UniProt P09619); assay: Inhibition of human PDGFRbeta at 10 uM using poly[Glu:Tyr] (4:1) as substrate after 120 mins [gamma-33P]-ATP by filtration method; method in brief: as §7
[19] = biological target: Proto-oncogene tyrosine-protein kinase Src (Homo sapiens) (UniProt P12931); assay: Inhibition of human c-SRC at 10 uM using poly[Glu:Tyr] (4:1) as substrate after 120 mins [gamma-33P]-ATP by filtration method; method in brief: as §7
[20] = biological target: Tyrosine-protein kinase Lyn (Homo sapiens) (UniProt P07948); assay: Inhibition of human LYN at 10 uM using poly[Glu:Tyr] (4:1) as substrate after 120 mins [gamma-33P]-ATP by filtration method; method in brief: as §7
[21] = biological target: Tyrosine-protein kinase Lck (Homo sapiens) (UniProt P06239); assay: Inhibition of human LCK at 10 uM using poly[Glu:Tyr] (4:1) as substrate after 120 mins [gamma-33P]-ATP by filtration method; method in brief: as §7
Chain of Tyrosine-protein kinase Lck (Homo sapiens) (P06239 2-509 limits assumed): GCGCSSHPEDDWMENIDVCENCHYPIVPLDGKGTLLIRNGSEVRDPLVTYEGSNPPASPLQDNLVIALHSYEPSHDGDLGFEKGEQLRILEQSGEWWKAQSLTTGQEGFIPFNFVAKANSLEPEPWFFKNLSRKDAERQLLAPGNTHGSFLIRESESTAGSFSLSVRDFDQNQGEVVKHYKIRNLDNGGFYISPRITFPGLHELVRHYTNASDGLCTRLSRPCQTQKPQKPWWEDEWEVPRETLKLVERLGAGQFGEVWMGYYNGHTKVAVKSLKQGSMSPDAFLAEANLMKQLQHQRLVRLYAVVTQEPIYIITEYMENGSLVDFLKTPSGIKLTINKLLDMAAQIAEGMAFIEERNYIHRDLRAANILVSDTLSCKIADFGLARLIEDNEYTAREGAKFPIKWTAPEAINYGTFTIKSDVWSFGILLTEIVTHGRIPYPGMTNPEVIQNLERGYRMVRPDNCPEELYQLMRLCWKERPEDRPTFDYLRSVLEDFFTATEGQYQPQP

[22] = biological target: Death-associated protein kinase 2 (Homo sapiens) (UniProt Q9UIK4); assay: Inhibition of human DAPK2 at 10 uM using KKLNRTLSFAEPG as substrate after 120 mins [gamma-33P]-ATP by filtration method; method in brief: as §7
Chain of Death-associated protein kinase 2 (Homo sapiens) (Q9UIK4 whole entry, looked up): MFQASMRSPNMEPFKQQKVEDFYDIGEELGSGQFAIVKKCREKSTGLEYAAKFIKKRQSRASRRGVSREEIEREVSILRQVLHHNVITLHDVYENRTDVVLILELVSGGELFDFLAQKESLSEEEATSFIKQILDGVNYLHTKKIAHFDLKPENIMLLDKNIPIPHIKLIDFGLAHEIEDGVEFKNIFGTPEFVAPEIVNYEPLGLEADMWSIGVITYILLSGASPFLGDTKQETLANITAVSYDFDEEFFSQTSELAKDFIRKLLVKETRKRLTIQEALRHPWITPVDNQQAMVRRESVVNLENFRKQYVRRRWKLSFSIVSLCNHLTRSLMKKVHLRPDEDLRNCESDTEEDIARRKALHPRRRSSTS

[23] = biological target: Death-associated protein kinase 3 (Homo sapiens) (UniProt O43293); assay: Inhibition of human DAPK3 at 10 uM using KKLNRTLSFAEPG as substrate after 120 mins [gamma-33P]-ATP by filtration method; method in brief: as §7
[24] = biological target: T3, Serine/threonine-protein kinase 17A (Homo sapiens) (UniProt Q9UEE5); assay: Inhibition of human DRAK1 at 10 uM using KKLNRTLSFAEPG as substrate after 120 mins [gamma-33P]-ATP by filtration method; method in brief: as §7
T3 sequence (whole entry): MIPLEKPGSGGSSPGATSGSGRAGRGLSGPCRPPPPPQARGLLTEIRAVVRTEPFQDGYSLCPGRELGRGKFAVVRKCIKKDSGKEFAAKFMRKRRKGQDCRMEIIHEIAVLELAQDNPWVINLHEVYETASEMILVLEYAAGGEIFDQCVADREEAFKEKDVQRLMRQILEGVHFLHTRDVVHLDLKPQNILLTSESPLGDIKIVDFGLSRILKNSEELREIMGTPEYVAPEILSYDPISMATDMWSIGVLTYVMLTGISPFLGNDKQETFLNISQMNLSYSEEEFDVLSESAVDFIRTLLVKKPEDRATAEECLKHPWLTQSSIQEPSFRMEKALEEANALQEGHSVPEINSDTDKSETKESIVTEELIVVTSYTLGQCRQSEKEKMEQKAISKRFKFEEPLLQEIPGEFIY

[25] = biological target: Serine/threonine-protein kinase pim-1 (Homo sapiens) (UniProt P11309); assay: Inhibition of human PIM1 at 10 uM using KKRNRTLTK as substrate after 120 mins [gamma-33P]-ATP by filtration method; method in brief: as §7
[26] = biological target: Leucine-rich repeat serine/threonine-protein kinase 2 (Homo sapiens) (UniProt Q5S007); assay: Inhibition of human LRRK2 at 10 uM using RLGRDKYKTLRQIRQ as substrate after 120 mins [gamma-33P]-ATP by filtration method; method in brief: as §7
[27] = biological target: Calcium/calmodulin-dependent protein kinase type II subunit alpha (Homo sapiens) (UniProt Q9UQM7); assay: Inhibition of human CAMK2a at 10 uM using KKALRRQETVDAL as substrate after 120 mins [gamma-33P]-ATP by filtration method; method in brief: as §7
[28] = biological target: Voltage-gated inwardly rectifying potassium channel KCNH2 (Homo sapiens, UniProt Q12809); assay: Inhibition of red tracer binding to human ERG expressed in membranes preincubated for 10 to 15 mins followed by tracer addition measured after 3 hrs by fluorescence polarization assay
[29] = Effective permeability of the compound at 12.5 uM after 4 hrs by PAMPA; format: ADME; conditions: read-out: Peff
Method in brief: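 BBB-PAMPA lipid membrane permeability was measured as effective permeability Pe (10^-6 cm/sec), with compound tested at 12.5 μM. Results are means ± SD of three independent experiments.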

T1 sequence (P07333 whole entry): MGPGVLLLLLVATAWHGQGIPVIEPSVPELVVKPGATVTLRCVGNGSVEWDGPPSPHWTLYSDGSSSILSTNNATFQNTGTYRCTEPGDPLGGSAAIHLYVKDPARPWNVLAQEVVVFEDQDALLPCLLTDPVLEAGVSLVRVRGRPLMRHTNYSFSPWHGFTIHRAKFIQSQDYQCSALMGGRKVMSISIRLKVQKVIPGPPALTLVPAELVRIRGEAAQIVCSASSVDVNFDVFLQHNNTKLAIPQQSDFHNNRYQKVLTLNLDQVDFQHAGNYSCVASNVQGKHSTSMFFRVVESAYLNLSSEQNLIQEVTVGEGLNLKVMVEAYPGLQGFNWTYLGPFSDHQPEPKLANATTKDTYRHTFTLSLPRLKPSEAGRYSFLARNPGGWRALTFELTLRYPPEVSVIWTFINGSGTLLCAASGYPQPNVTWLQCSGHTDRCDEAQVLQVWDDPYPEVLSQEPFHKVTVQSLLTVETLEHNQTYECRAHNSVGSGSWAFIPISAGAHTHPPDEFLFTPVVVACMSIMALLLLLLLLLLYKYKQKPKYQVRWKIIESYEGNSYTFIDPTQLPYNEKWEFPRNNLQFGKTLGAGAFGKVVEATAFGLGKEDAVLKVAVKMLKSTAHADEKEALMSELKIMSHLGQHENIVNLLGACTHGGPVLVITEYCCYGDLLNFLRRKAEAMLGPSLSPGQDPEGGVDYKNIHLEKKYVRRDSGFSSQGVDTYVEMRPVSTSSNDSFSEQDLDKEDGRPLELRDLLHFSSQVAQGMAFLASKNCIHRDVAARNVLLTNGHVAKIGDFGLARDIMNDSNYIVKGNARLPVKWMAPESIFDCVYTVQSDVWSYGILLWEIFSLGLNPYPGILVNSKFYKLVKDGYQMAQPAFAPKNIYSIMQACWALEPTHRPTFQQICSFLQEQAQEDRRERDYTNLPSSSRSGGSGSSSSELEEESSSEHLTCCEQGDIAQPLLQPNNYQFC

Work on COc1ccc(Oc2nc(Nc3ccc(N4CCCCC4)nc3)ncc2NC(=O)c2cc(OC)cc(OC)c2)cc1 yielded an inhibition [1] of 76%, an IC50 [2] of 1720 nM and an inhibition [3] of 67.3%. For the same molecule, the IC50 [4] was 2690 nM and the inhibition [5] was “Active”.
Work on COc1ccc(Oc2nc(Nc3ccc(N4CCOCC4)cc3)ncc2NC(=O)c2cccc(OC)c2)cc1 yielded an inhibition [1] of 91.8%, an IC50 [2] of 780 nM and an inhibition [3] of 75.1%. The IC50 [4] was 7440 nM and the inhibition [5] was “Active”.
COc1ccc(Oc2nc(Nc3ccc(N4CCOCC4)cc3)ncc2NC(N)=O)cc1 gave an inhibition [1] of 65%, an IC50 [2] of 4420 nM and an inhibition [6] of 10.8%.
Work on COc1ccc(Oc2nc(Nc3ccc(F)cc3)ncc2NC(=O)c2cc(OC)cc(OC)c2)cc1 yielded an inhibition [1] of 35.2%, an inhibition [3] of 65% and an IC50 [4] of 4290 nM. The inhibition [5] was “Active” and the inhibition [7] was “inactive”.
Molecule COc1ccc(Oc2nc(Nc3ccc(F)cc3)ncc2NC(N)=O)cc1 has an inhibition [1] of 21% and an inhibition [3] of 17.1%.
In the case of COc1ccc(Oc2nc(Nc3ccc(N4CCCCC4)nc3)ncc2NC(N)=O)cc1, the inhibition [1] is reported as 28.4% and the inhibition [3] is reported as 31.7%.
Molecule COc1ccc(Oc2nc(Nc3ccc(N4CCOCC4)nc3)ncc2NC(=O)c2cc(OC)cc(OC)c2)cc1 has an inhibition [1] of 77.9%, an IC50 [2] of 150 nM and an inhibition [3] of 66.2%. For the same molecule, the IC50 [4] was 1250 nM, the IC50 [8] was 2890 nM and the IC50 [9] was 920 nM. It also gave a Ki [10] of 581 nM, an IC50 [11] of 69 nM and an IC50 [12] of 273 nM. The Ki [13] was 129 nM, the inhibition [5] was “Active” and the inhibition [7] was “Active”. For the same molecule, the inhibition [14] was 100%, the IC50 [15] was 5000 nM and the inhibition at 10 µM (BV-2) was 55%. The viability at 24 h, 10 µM [16] was greater than 92%, the inhibition [17] was “inactive” and the inhibition [18] was “inactive”. The inhibition [19] was “Active”, the inhibition [20] was “Active” and the inhibition [21] was “Active”. For the same molecule, the inhibition [22] was “inactive”, the inhibition [23] was “inactive” and the inhibition [24] was “inactive”. For the same molecule, the inhibition [25] was “inactive”, the inhibition [26] was “inactive” and the inhibition [27] was “inactive”. For the same molecule, the IC50 [28] was 17100 nM and the Papp at 4 h, 12.5 µM [29] was 57 ×10⁻⁶ cm/s.
